In the library only some 1.9% were active in any assay of this set; here they are far more common.
MT stabilizer: microtubule stabilizers in HeLa cells, primary screen, imaging, high-content imaging. HeLa tubulin immunostaining HCS, 24 h; share of cells brighter than vehicle mean+2SD. actives 0.83% (n = 200,000). % tubulin-high responders, % at 10 µM. AID 2205, 2009;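 active means plate Z-score above 3 for both tubulin-high and condensed-nucleus cell shares, with cell loss under 80%, at 10 µM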;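 further: anti alpha tubulin signal scored within the nucleus-defined area of each cell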
bCat nuc transl: modulators of beta-catenin nuclear translocation, primary screen, imaging, HeLa cells, immunofluorescence, high-content. nuclear translocation activity, % at 5 µM. AID 1665, 2009. actives 0.3% (n = 190,000);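 active means nuclear translocation activity above 50% at 5 µM, with a well cell count of 50 or more; inconclusive means wells under 50 cells across six images, flagged as toxic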;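 further: per-cell ratio of nuclear to cytoplasmic median beta-catenin stain intensity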
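Test system: human HeLa cells, endogenous beta-catenin. Times: 24 h compound exposure, 37°C. Measured by: beta-catenin immunofluorescence imaging with DAPI.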
Ins promoter up: insulin promoter activators in MIN6 cells, imaging, high-content screening, mouse beta cells. MIN6 insulin promoter-GFP reporter; active compounds read high. z-score at 5 µM. actives 0.3% (n = 190,000);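 active means z-score above 3 at 5 µM with at least 500 cells counted in the well; inconclusive means wells under 500 cells, flagged as cytotoxic or low count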
Autophagy mod: autophagy modulators in MEF cells, primary screen, imaging, high-content, MEF GFP-LC3. AID 463193, 2010. MEF GFP-LC3 puncta imaging; test concentration mostly 10 µM. calls only at 10 µM (by protocol). actives 0.98% (n = 190,000);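 active means percentage of spot-positive cells more than 3 SD above its plate mean, without a fluorescence outlier flag or 80% toxicity; inconclusive means no clear call, values can overlap the other calls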
Numbers stand for hits; – = inactive; ? = inconclusive; · = not tested or not shown; + = active, no number.

SMILES	MT stabilizer	bCat nuc transl	Ins promoter up	Autophagy mod
Cc1ccc([N+](=O)[O-])cc1N	–	–	–	–
CCCC1=C(C(=O)OCC)C(c2c(C)nn(-c3ccccc3)c2Cl)C(C#N)=C(N)O1 (stereo not drawn)	–	–	–	–
COc1ccc(OC)c(NC(=O)c2cnc3ccccn3c2=O)c1	–	·	·	–
Cc1c(N=C2N=C(NC(=O)Nc3ccc(Cl)cc3)c3ccccc32)c(=O)n(-c2ccccc2)n1C	–	–	–	+
O=C(C1CCN(Cc2ccccc2)CC1)N1CCN(C/C=C/c2ccccc2)CC1	–	–	–	+
COc1cccc(Cn2cc(C(=O)NCCN(C)C)nn2)c1	–	–	–	–
CCCc1cc(C(=O)OC)c2ccccc2n1	–	·	–	–
COc1cc(CNc2ccc(N3CCCC3)cc2)cc(Cl)c1OC	16	–	–	–
Oc1ccc(C2=NNC(=NCc3ccc4c(c3)OCO4)SC2)c(O)c1	–	117.0	–	–
CCOC(=O)c1sc(NC(=O)CSc2nc3c(cc2C#N)CCCCCC3)c(C#N)c1C	–	–	–	+
CCOc1ccccc1N=CC1=C(O)CC(c2ccccc2)CC1=O (stereo not drawn)	–	–	–	–
CCN(CC)c1ccc(C=C2C(=O)OC(c3ccccc3)OC2=O)cc1 (stereo not drawn)	–	–	·	–
COc1ccc(N2CCN(C(=O)CNS(=O)(=O)c3ccc(C)cc3)CC2)cc1	–	–	·	–
O=C(NCCN1C(=O)S/C(=C\c2ccc(OC(F)F)cc2)C1=O)c1cnccn1	34.3	67.6	–	–
CCOC(=O)c1ccc(Oc2cc(C)nc(SC)n2)cc1	44.3	–	–	–
O=C1COc2ccc(C(=O)COC(=O)CCSc3ccc(Cl)cc3)cc2N1	–	–	–	–
Cc1cccc(C(=O)Nc2nnc(COc3ccccc3)s2)c1	–	–	–	+
CC(=O)c1cccc(NC(=O)C(CC(C)C)NC(=O)C2CCCCC2)c1 (stereo not drawn)	–	–	–	–
CC(/C=N/NC(=O)c1cc(-c2ccc(C)s2)[nH]n1)=C\c1ccccc1	28	–	–	–
S=C(Nc1ccccc1)c1nc2ccccc2s1	–	–	–	–
O=C(CCn1cnnn1)Nc1cccc(F)c1	–	–	–	–
O=C(Nc1ccc(N2CCCCC2)cc1)c1cc([N+](=O)[O-])cc([N+](=O)[O-])c1	–	–	–	+
COc1ccc([C@H]2[C@@H]3C=CCC[C@@]3(C)C(=O)N2Cc2ccccc2)cc1Cl	·	–	·	·
CC1CCN(S(=O)(=O)N2CCC(C(=O)NCc3cccs3)CC2)CC1	–	–	–	+
O=S(=O)(CCSc1nc2ccccc2o1)c1nc2ccccc2s1	–	·	·	+
SMILES	MT stabilizer	bCat nuc transl	Ins promoter up	Autophagy mod
COc1ccc(-c2[nH]ncc2/C=C(/C#N)C(=O)NC2CCCCCC2)cc1	49	–	–	–
CN(C)c1ccc(-c2ccc([C@H]3[C@@H]4C=CCC[C@@]4(C)C(=O)N3Cc3ccccc3)c(F)c2)cc1	·	–	·	·
O=[N+]([O-])c1ccc(COc2ncnc3ccccc23)cc1	–	–	–	–
CC[n+]1c(/C=C/N(C)c2ccccc2)oc2ccc(Cl)cc21	–	–	?	–
COc1ccc(NC(=O)c2ccccc2)c([N+](=O)[O-])c1	–	–	–	–
Cc1ccc2nc(NC(=O)C3CCCN(S(=O)(=O)c4cccc5nonc45)C3)sc2c1 (stereo not drawn)	·	–	–	·
COc1ccc(S(=O)(=O)Nc2ccccc2OC)cc1NC(=O)CC1CC2CCC1C2 (stereo not drawn)	–	–	–	–
CCOc1ccccc1-c1c2cc(O)c(=O)cc-2oc2cc(O)c(O)cc12	–	–	8.08	–
COc1ccc(OC)c(NC(=O)NNC(=O)CCCOc2ccc(Cl)cc2C)c1	–	–	–	–
COc1ccc2[nH]c(=O)c(CN(CC3CCCO3)C(=S)Nc3ccccc3)cc2c1 (stereo not drawn)	–	–	–	–
CCN1/C(=C/C=C/c2oc3ccc4ccccc4c3[n+]2CC)Oc2ccc3ccccc3c21	80.4	·	·	?
Cc1ccc(CN=Cc2[nH]c3ccc(Br)c(Cl)c3c2O)cc1	–	–	·	+
CC(=O)Nc1ncc(Cc2cccc(Cl)c2Cl)s1	–	–	–	–
Cc1cc(NC(=O)CSc2nc(-c3ccco3)cc(C(F)(F)F)n2)n(-c2ccccc2)n1	44.5	–	–	–
CCC(=O)n1nc(-c2ccc(Cl)cc2)nc1NCc1ccccc1	–	·	–	+
CCCN1C(=O)/C(=N\OCC(=O)NC23CC4CC(CC(C4)C2)C3)c2ccccc21	–	–	–	–
CCOC(=O)C1=c2/c(=C/c3ccccc3OC)c(N)c(C#N)n2C(=O)C(c2ccccc2OC)S1 (stereo not drawn)	–	·	–	+
CCCCN(C)S(=O)(=O)c1ccc(C(=O)N(CCN(C)C)c2nc3ccc(C)cc3s2)cc1	–	–	–	–
Cc1ccc(NC(=O)CSc2nc(-c3ccco3)cc(C(F)(F)F)n2)cc1C	48.8	–	·	–
CCCn1cnc2c(cnn2-c2ccc(F)cc2)c1=O	–	–	·	+
Cn1c(=O)oc2cc(S(=O)(=O)N3CCC(C(=O)NCc4ccc(F)cc4)CC3)ccc21	–	·	–	+
CCOC(=O)c1c2ccc(OCC(=O)N/N=C/c3ccc(C)cc3)cc2n2ccccc12	–	–	–	+
O=c1cc2oc3cc(O)c(O)cc3c(-c3ccccc3O)c-2cc1O	·	–	15.3	·
O=C(Nc1ccc(Nc2ccncc2)cc1)c1ccc(Nc2ccnc3ccc([N+](=O)[O-])cc23)cc1[N+](=O)[O-]	·	–	–	·
O=S(=O)(c1ccc2nc(-c3ccccc3)[nH]c2c1)N1CCN(c2ccc(Cl)cc2)CC1	16.0	–	–	–
SMILES	MT stabilizer	bCat nuc transl	Ins promoter up	Autophagy mod
COc1ccc(NS(=O)(=O)c2cc(NC(=O)c3cccs3)ccc2N2CCOCC2)cc1	13.0	–	·	–
Nc1nc(-c2ccccc2)cc(-c2ccccc2O)n1	–	–	–	–
Cc1nc2nc(N)nn2c(C)c1C/C=C/c1ccccc1	–	–	–	–
CCOC(=O)c1ccccc1NC(=O)Cn1c(-c2nonc2N)nc2ccccc21	–	63	·	–
O=C(CSc1nc(-c2ccco2)cc(C(F)(F)F)n1)Nc1ccc2c(c1)CCC2	46.8	–	–	–
O=C(CSc1ccccn1)Nc1nc2ccccc2s1	–	·	–	–
CCN(CC)c1ccc(/C=C/C(=O)C2C(=O)C=C(C)OC2=O)cc1 (stereo not drawn)	–	–	·	+
O=C(NC(c1ccccc1)C(Cl)(Cl)Cl)c1ccccc1 (stereo not drawn)	–	–	–	–
